# Source: ChEMBL document CHEMBL3286317, “Synthesis and biological evaluation of a unique heparin mimetic hexasaccharide for structure-activity relationship studies” (J Med Chem, 2014)
# pKd, pKi: −log10 of the molar value. Active and inactive are the calls of the source. The rule behind the calls is not given here.
# Assays:
# [1] = target: Fibroblast growth factor 2 (Homo sapiens, UniProt P09038); assay: Binding affinity to human recombinant FGF2 at 780 uM by STD-NMR analysis
# [2] = target: T1, Bone morphogenetic protein 4 (Homo sapiens, UniProt P12644); assay: Binding affinity to human recombinant BMP4 by surface plasmon resonance assay
# T1 sequence (P12644 whole entry): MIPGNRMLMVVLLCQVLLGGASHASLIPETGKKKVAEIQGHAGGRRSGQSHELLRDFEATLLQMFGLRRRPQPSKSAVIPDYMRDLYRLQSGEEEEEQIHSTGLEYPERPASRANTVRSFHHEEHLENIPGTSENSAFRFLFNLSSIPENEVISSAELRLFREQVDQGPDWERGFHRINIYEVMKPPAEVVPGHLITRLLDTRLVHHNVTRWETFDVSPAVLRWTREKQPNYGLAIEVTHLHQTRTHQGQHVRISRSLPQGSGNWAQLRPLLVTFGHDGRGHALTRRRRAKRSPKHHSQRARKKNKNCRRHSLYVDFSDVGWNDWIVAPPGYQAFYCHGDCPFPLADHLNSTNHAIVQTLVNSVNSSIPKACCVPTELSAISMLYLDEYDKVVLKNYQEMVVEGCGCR
# Outline: (§1)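 Biotinylated low-molecular-weight heparin was captured on a neutravidin surface. Protein at varying concentrations was mixed with a hexasaccharide dilution series and injected. Free protein was read from a quadratic slope-vs-concentration standard curve. KD = [P_free][H_total]/[P_bound], averaged over three hexasaccharide concentrations.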
# [3] = target: T2, P-selectin/P-selectin glycoprotein ligand 1 (Homo sapiens, UniProt P16109+Q14242); assay: Inhibition of PSEL/PSGL1 (unknown origin) interaction; type: protein assay
# T2 sequence (Q14242 whole entry): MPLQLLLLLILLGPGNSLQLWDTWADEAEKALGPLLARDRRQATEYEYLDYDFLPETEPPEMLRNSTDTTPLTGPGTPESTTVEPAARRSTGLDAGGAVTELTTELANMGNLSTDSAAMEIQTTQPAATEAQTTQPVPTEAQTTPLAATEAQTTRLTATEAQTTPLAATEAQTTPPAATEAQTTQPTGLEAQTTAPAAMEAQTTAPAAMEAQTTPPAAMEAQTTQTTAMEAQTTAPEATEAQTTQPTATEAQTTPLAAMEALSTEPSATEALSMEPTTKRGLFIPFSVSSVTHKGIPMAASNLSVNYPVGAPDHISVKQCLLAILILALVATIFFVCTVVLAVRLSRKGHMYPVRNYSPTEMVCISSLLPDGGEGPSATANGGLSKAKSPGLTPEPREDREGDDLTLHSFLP
# T2 sequence (P16109 whole entry): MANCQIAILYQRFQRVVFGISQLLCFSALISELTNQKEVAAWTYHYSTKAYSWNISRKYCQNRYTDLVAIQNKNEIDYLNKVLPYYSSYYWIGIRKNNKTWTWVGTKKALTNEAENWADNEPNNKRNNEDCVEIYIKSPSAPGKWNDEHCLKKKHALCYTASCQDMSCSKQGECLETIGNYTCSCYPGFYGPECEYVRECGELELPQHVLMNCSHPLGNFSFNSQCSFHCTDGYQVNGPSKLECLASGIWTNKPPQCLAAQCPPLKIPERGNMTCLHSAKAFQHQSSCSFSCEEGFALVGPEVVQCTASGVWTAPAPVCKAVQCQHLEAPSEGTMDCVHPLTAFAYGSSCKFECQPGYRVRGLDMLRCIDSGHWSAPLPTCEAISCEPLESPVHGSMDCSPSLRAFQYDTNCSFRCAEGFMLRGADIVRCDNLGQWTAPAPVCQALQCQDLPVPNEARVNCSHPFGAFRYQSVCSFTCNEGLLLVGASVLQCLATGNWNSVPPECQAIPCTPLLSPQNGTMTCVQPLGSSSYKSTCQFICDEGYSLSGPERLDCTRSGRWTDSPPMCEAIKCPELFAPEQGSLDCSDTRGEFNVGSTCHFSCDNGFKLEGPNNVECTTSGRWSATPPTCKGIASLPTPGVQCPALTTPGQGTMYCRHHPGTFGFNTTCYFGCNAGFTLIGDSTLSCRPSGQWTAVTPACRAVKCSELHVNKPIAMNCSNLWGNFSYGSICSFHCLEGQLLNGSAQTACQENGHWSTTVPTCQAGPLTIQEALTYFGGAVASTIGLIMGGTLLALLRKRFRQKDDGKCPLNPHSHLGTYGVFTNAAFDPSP
# Outline: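 Hexasaccharide dilution series mixed with 50 nM PSEL and passed over a PSGL1-Fc-coated SPR surface. Equilibrium response was measured. IC50 came from nonlinear regression of response vs concentration, and Ki from the Cheng–Prusoff equation.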
# [4] = target: Bone morphogenetic protein 6 (Homo sapiens, UniProt P22004); assay: Binding affinity to human recombinant BMP6 by surface plasmon resonance assay; outline: as §1
# Bone morphogenetic protein 6, sequence (P22004 375-513 limits assumed): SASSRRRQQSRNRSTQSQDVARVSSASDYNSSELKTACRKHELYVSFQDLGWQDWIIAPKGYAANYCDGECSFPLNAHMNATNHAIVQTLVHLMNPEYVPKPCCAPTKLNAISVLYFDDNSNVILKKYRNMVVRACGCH
# [5] = target: T3, Bone morphogenetic protein 2 (Homo sapiens, UniProt P12643); assay: Binding affinity to human recombinant BMP2 by surface plasmon resonance assay; outline: as §1
# T3 sequence (P12643 whole entry): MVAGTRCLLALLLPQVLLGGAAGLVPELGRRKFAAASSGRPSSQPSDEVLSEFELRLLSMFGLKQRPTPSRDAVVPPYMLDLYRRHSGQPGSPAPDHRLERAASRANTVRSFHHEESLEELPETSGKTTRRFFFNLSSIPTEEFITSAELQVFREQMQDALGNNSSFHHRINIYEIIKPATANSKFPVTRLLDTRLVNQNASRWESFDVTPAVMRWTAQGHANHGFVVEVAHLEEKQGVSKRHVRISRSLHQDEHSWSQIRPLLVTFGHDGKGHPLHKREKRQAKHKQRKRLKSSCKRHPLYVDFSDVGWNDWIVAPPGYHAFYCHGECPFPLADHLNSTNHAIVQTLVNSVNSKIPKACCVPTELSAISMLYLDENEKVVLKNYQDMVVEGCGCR
# Sonic hedgehog protein = Sonic hedgehog protein (Homo sapiens, UniProt Q15465); assay: Binding affinity to human recombinant Shh by surface plasmon resonance assay; outline: as §1
# Sonic hedgehog protein, sequence (Q15465 24-197 limits assumed): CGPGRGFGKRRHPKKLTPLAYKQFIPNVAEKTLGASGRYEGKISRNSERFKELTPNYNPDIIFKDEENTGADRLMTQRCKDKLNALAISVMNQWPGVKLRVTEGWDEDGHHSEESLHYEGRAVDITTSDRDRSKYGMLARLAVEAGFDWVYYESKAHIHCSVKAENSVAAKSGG
# C-X-C motif chemokine 2 = target: T4, C-X-C motif chemokine 2 (Homo sapiens, UniProt P19875); assay: Binding affinity to human recombinant CXCL2 by surface plasmon resonance assay; outline: as §1
# T4 sequence (P19875 whole entry): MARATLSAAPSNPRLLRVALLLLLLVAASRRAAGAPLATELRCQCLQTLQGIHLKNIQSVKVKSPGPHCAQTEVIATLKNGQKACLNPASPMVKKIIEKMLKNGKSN
# [6] = target: T5, Vascular endothelial growth factor A, long form (Homo sapiens, UniProt P15692); assay: Binding affinity to human recombinant VEGF165 by surface plasmon resonance assay; outline: as §1
# T5 sequence (P15692 whole entry): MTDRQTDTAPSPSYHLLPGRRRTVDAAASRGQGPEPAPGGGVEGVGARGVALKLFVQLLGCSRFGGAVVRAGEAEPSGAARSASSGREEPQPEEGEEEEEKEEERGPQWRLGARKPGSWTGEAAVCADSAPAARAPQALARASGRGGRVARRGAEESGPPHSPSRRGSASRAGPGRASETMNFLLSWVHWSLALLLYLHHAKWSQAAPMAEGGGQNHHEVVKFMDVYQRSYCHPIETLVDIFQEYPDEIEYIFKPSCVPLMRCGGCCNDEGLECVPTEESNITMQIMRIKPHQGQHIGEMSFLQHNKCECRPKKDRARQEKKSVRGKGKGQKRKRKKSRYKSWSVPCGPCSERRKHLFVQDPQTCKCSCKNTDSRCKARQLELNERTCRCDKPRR
# Fibroblast growth factor 2, sequence (P09038 143-288 limits assumed): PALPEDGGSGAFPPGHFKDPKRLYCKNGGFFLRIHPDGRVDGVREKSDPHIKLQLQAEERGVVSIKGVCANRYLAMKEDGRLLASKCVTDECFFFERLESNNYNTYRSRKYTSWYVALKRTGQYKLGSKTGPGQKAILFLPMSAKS
SMILES,Activity [1],pKd [2],pKi [3],pKd [4],pKd [5],pKd (Sonic hedgehog protein),pKd (C-X-C motif chemokine 2),pKd [6]
NCCCCCO[C@H]1O[C@H](CO)[C@@H](O[C@@H]2O[C@@H](C(=O)O)[C@@H](O[C@H]3O[C@H](CO)[C@@H](O[C@@H]4O[C@@H](C(=O)O)[C@@H](O[C@H]5O[C@H](CO)[C@@H](O[C@@H]6O[C@@H](C(=O)O)[C@@H](O)[C@H](O)[C@H]6OS(=O)(=O)O)[C@H](O)[C@H]5NS(=O)(=O)O)[C@H](O)[C@H]4OS(=O)(=O)O)[C@H](O)[C@H]3NS(=O)(=O)O)[C@H](O)[C@H]2OS(=O)(=O)O)[C@H](O)[C@H]1NS(=O)(=O)O,Active,0.60,3.45,0.60,4.34,3.91,0.60,4.07
CCCCCO[C@H]1O[C@H](COS(=O)(=O)O)[C@@H](O[C@@H]2O[C@@H](C(=O)O)[C@@H](O[C@H]3O[C@H](COS(=O)(=O)O)[C@@H](O[C@@H]4O[C@@H](C(=O)O)[C@@H](O[C@H]5O[C@H](COS(=O)(=O)O)[C@@H](O[C@@H]6O[C@@H](C(=O)O)[C@@H](O)[C@H](O)[C@H]6OS(=O)(=O)O)[C@H](O)[C@H]5NC(C)=O)[C@H](O)[C@H]4OS(=O)(=O)O)[C@H](O)[C@H]3NC(C)=O)[C@H](O)[C@H]2OS(=O)(=O)O)[C@H](O)[C@H]1NC(C)=O,Active,0.60,3.60,0.60,4.62,4.57,0.60,4.18
CCCCCO[C@H]1O[C@H](COS(=O)(=O)O)[C@@H](O[C@@H]2O[C@@H](C(=O)O)[C@@H](O[C@H]3O[C@H](COS(=O)(=O)O)[C@@H](O[C@@H]4O[C@@H](C(=O)O)[C@@H](O[C@H]5O[C@H](COS(=O)(=O)O)[C@@H](O[C@@H]6O[C@@H](C(=O)O)[C@@H](O)[C@H](O)[C@H]6OS(=O)(=O)O)[C@H](O)[C@H]5NC(C)=O)[C@H](O)[C@H]4OS(=O)(=O)O)[C@H](O)[C@H]3NS(=O)(=O)O)[C@H](O)[C@H]2O)[C@H](O)[C@H]1NC(C)=O,Active,0.60,4.02,5.05,4.47,4.64,0.60,4.85
